Assays:
MCF7 [1] = assay: Antiproliferative activity against human MCF7 cells at 1 uM after 48 to 72 hrs by MTT assay relative to control; assay type: functional
Outline: (§1)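 Single-concentration screen in the MTT proliferation assay: log-phase cells seeded and allowed to adhere, exposed to compound at 1 µM for 48 h or 72 h, MTT added for 2-3 h, formazan dissolved in DMSO; percent inhibition versus control.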

MDA-MB-231 = assay: Antiproliferative activity against human MDA-MB-231 cells at 1 uM after 48 to 72 hrs by MTT assay relative to control; assay type: functional; outline: as §1
Raji [2] = assay: Antiproliferative activity against human Raji cells at 1 uM after 48 to 72 hrs by MTT assay relative to control; assay type: functional; outline: as §1
NCI-H460 [3] = assay: Antiproliferative activity against human H460 cells at 1 uM after 48 to 72 hrs by MTT assay relative to control; assay type: functional; outline: as §1
A549 = assay: Antiproliferative activity against human A549 cells after 48 to 72 hrs by MTT assay; assay type: functional, cell-based
Outline: (§2)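 Cells in log phase seeded and allowed to adhere, then exposed to graded compound concentrations for 48 h or 72 h; MTT added for a further 2-3 h, formazan dissolved in DMSO. IC50 taken from dose-response curves; mean ± SD of at least three independent experiments.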

[4] = Resistance index, ratio of IC50 for human A549/TR cells to IC50 for human A549 cells; assay type: functional
A549/TR = assay: Antiproliferative activity against human A549/TR cells after 48 to 72 hrs by MTT assay; assay type: functional, cell-based; outline: as §2
A2780S = assay: Antiproliferative activity against human A2780S cells after 48 to 72 hrs by MTT assay; assay type: functional, cell-based; outline: as §2
A2780/Taxol = assay: Antiproliferative activity against human A2780T cells after 48 to 72 hrs by MTT assay; assay type: functional, cell-based; outline: as §2
[5] = Resistance index, ratio of IC50 for human A2780T cells to IC50 for human A2780S cells; assay type: functional
NCI-H460 [6] = assay: Antiproliferative activity against human H460 cells after 48 to 72 hrs by MTT assay; assay type: functional, cell-based; outline: as §2
MCF7 [7] = assay: Antiproliferative activity against human MCF7 cells after 48 to 72 hrs by MTT assay; assay type: functional, cell-based; outline: as §2
Raji [8] = assay: Antiproliferative activity against human Raji cells after 48 to 72 hrs by MTT assay; assay type: functional, cell-based; outline: as §2
NCI-H460 [9] = assay: Antitumor activity against human H460 cells xenografted in athymic nude Balb/C mouse assessed as tumor growth inhibition at 30 mg/kg, ip administered once per week measured every two days relative to control; assay type: functional; conditions: 48 h, read-out: TGI
Outline: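 Nude mice (5-6 weeks old, female) implanted sc in right flank with 5 × 10^6 H460 cells in HBSS; at 100 mm3 tumours, randomised 6 per group to vehicle, oral 100 mg/kg three times weekly, or ip 30 mg/kg once weekly. Tumour volume by caliper every 2 days as (π/6) × length × width²; body weight recorded; inhibition from tumour weights versus control.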

Mus musculus = assay: Toxicity in athymic nude Balb/C mouse xenografted with human H460 cells assessed as body weight loss at 30 mg/kg, ip administered once per week measured every 2 days; assay type: organism-based; conditions: in vivo, 48 h
Outline: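 Nude mice, 5-to-6-week-old females, given 5 × 10^6 H460 cells sc in right flank in HBSS; at 100 mm3 tumour volume randomized, 6 per group. Vehicle; oral 100 mg/kg three times weekly; or ip 30 mg/kg once weekly. Toxicity signs and mortality observed daily; body weight measured every 2 days.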

IC50 (A549) [µM] | IC50 (A549/TR) [µM] | IC50 (A2780S) [µM] | IC50 (A2780/Taxol) [µM] | IC50 (NCI-H460 [6]) [µM] | IC50 (MCF7 [7]) [µM] | IC50 (Raji [8]) [µM] | Structure (SMILES) | inhibition at 1 µM (MCF7 [1]) [%] | inhibition at 1 µM (MDA-MB-231) [%] | inhibition at 1 µM (Raji [2]) [%] | inhibition at 1 µM (NCI-H460 [3]) [%] | Ratio IC50 [4] | Ratio IC50 [5] | inhibition in vivo at 30 mg/kg (NCI-H460 [9]) [%] | Activity (Mus musculus) [%]
 |  |  |  |  |  |  | CN(Cc1ccccc1)Cc1nnc(-c2cc3c(cn2)[nH]c2ccccc23)o1 | -1.84 | -3.26 | 16.3 | 3.74 |  |  |  | 
 |  |  |  |  |  |  | O=C(N/N=C/c1cccc(OCc2cccc(F)c2)c1)c1cc2c(cn1)[nH]c1ccccc12 | 17.1 | 16.5 | 40.4 | 21.7 |  |  |  | 
 |  |  |  |  |  |  | O=C(N/N=C/c1cccc(Oc2ccccc2)c1)c1cc2c(cn1)[nH]c1ccccc12 | -18.6 | 6.76 | 2.06 | 22.1 |  |  |  | 
 |  |  |  |  |  |  | O=Cc1cccc(OCc2nnc(-c3cc4c(cn3)[nH]c3ccccc34)o2)c1 | 26.8 | 9.83 | 17.7 | 13.9 |  |  |  | 
 |  |  |  |  |  |  | COc1ccc(/C=N/NC(=O)c2cc3c(cn2)[nH]c2ccccc23)cc1OCc1ccccc1 | -6.31 | 22.2 | 25.8 | 20.7 |  |  |  | 
0.0195 | 0.248 | 0.0157 | 16.9 |  |  |  | CC[C@]1(O)C[C@@H]2CN(CCc3c([nH]c4ccccc34)[C@@](C(=O)OC)(c3cc4c(cc3OC)N(C)[C@H]3[C@@](O)(C(=O)OC)[C@H](OC(C)=O)[C@]5(CC)C=CCN6CC[C@]43[C@@H]65)C2)C1 [VINBLASTINE] |  |  |  |  | 12.72 | 1073.76 |  | 
 |  |  |  | 2.84 | 9.37 | 2.34 | COc1ccc(COc2cccc(/C=N/NC(=O)c3cc4c(cn3)[nH]c3ccccc34)c2)cc1 | 37 | 23.6 | 52 | 38.6 |  |  |  | 
 |  |  |  |  |  |  | O=Cc1ccc(OCc2nnc(-c3cc4c(cn3)[nH]c3ccccc34)o2)cc1 | -2.52 | 2.98 | 9.17 | 6.63 |  |  |  | 
 |  |  |  | 7.49 | 6.6 | 2.04 | O=C(N/N=C/c1cccc(OCc2ccc(C(F)(F)F)cc2)c1)c1cc2c(cn1)[nH]c1ccccc12 | 38.4 | 24.4 | 51.2 | 23.4 |  |  |  | 
 |  |  |  | 6.52 | 3.56 | 2.62 | O=C(N/N=C/c1cccc(OCc2ccccc2)c1)c1cc2c(cn1)[nH]c1ccccc12 | 23.1 | 25.6 | 50.2 | 29.7 |  |  |  | 
 |  |  |  |  |  |  | c1ccc(OCc2nnc(-c3cc4c(cn3)[nH]c3ccccc34)o2)cc1 | -5.47 | 7.42 | 1.69 | 4.84 |  |  |  | 
 |  |  |  | 1.17 | 1.64 | 3.88 | COC(=O)c1ccc(COc2cccc(/C=N/NC(=O)c3cc4c(cn3)[nH]c3ccccc34)c2)cc1 | 56.4 | 31.8 | 63.8 | 25.9 |  |  |  | 
 |  |  |  | 2.42 | 7.22 | 6.74 | O=C(N/N=C/c1cccc(OCc2ccc(Br)cc2)c1)c1cc2c(cn1)[nH]c1ccccc12 | 50.4 | 31.8 | 58.7 | 52.8 |  |  |  | 
0.0232 | 0.759 | 0.0189 | 73 |  |  |  | CC(=O)O[C@H]1C(=O)[C@@]2(C)[C@H]([C@H](OC(=O)c3ccccc3)[C@]3(O)C[C@H](OC(=O)[C@H](O)[C@@H](NC(=O)c4ccccc4)c4ccccc4)C(C)=C1C3(C)C)[C@]1(OC(C)=O)CO[C@@H]1C[C@@H]2O [PACLITAXEL] |  |  |  |  | 32.76 | 3852.53 | 65.2 | < 5
 |  |  |  | 3.64 | 4.56 | 1.04 | O=C(N/N=C/c1ccc(-c2ccccc2)cc1)c1cc2c(cn1)[nH]c1ccccc12 | 36.6 | 29.3 | 62.5 | 44.3 |  |  |  | 
 |  |  |  | 5.02 | 8.62 | 5.02 | O=C(N/N=C/c1cccc(OCc2ccc(Cl)cc2)c1)c1cc2c(cn1)[nH]c1ccccc12 | 24.3 | 30.7 | 56.7 | 40.4 |  |  |  | 
 |  |  |  |  |  |  | Cc1ccccc1COc1cccc(/C=N/NC(=O)c2cc3c(cn2)[nH]c2ccccc23)c1 | 18.2 | 24.8 | 36 | 29.4 |  |  |  | 
 |  |  |  |  |  |  | O=C(N/N=C/c1cccc(OCc2cccc(Cl)c2)c1)c1cc2c(cn1)[nH]c1ccccc12 | 22.4 | 15.6 | 48.2 | 31.9 |  |  |  | 
 |  |  |  | 5.71 | 14.9 | 2.04 | O=C(N/N=C/c1ccc2ccccc2c1)c1cc2c(cn1)[nH]c1ccccc12 | 35.7 | 21.8 | 51.8 | 40.7 |  |  |  | 
 |  |  |  | 1.36 | 6.5 | 2.94 | O=C(N/N=C/c1cccc(OCc2ccccc2F)c1)c1cc2c(cn1)[nH]c1ccccc12 | 46.2 | 24.7 | 54.3 | 43.2 |  |  |  | 
 |  |  |  |  |  |  | O=C(N/N=C/c1c[nH]c2ccccc12)c1cc2c(cn1)[nH]c1ccccc12 | 6.31 | 7.1 | 8.66 | 16.2 |  |  |  | 
 |  |  |  |  |  |  | O=C(N/N=C/c1cccc(O)c1)c1cc2c(cn1)[nH]c1ccccc12 | -13.8 | 8.13 | 9.69 | 5.08 |  |  |  | 
 |  |  |  | 2.18 | 5.24 | 4.06 | Cc1ccc(COc2cccc(/C=N/NC(=O)c3cc4c(cn3)[nH]c3ccccc34)c2)cc1 | 53.5 | 28.7 | 45 | 29.2 |  |  |  | 
 |  |  |  | 1.27 | 2.32 | 3.02 | O=C(N/N=C/c1cccc(OCc2ccccc2Cl)c1)c1cc2c(cn1)[nH]c1ccccc12 | 36.2 | 28.6 | 56.3 | 45.4 |  |  |  | 
 |  |  |  |  |  |  | N#Cc1ccccc1COc1cccc(/C=N/NC(=O)c2cc3c(cn2)[nH]c2ccccc23)c1 | 15.1 | 20.7 | 37.4 | 15.5 |  |  |  | 
 |  |  |  |  |  |  | N#Cc1cccc(COc2cccc(/C=N/NC(=O)c3cc4c(cn3)[nH]c3ccccc34)c2)c1 | 17.9 | 21.9 | 24.1 | 12.8 |  |  |  | 
 |  |  |  | 1.04 | 8.3 | 3.02 | O=C(N/N=C/c1cccc(OCc2ccc([N+](=O)[O-])cc2)c1)c1cc2c(cn1)[nH]c1ccccc12 | 32.8 | 20.2 | 56.7 | 38.4 |  |  |  | 
 |  |  |  |  |  |  | Cc1cccc(COc2cccc(/C=N/NC(=O)c3cc4c(cn3)[nH]c3ccccc34)c2)c1 | 26.3 | 22.7 | 33.2 | 27.4 |  |  |  | 
 |  |  |  |  |  |  | O=C(N/N=C/c1cccc(OCc2ccc(F)cc2)c1)c1cc2c(cn1)[nH]c1ccccc12 | 23.6 | 27.2 | 48 | 29.7 |  |  |  | 

Structure (SMILES) | IC50 (A549) [µM] | IC50 (A549/TR) [µM] | IC50 (A2780S) [µM] | IC50 (A2780/Taxol) [µM] | IC50 (NCI-H460 [6]) [µM] | IC50 (MCF7 [7]) [µM] | IC50 (Raji [8]) [µM] | inhibition at 1 µM (MCF7 [1]) [%] | inhibition at 1 µM (MDA-MB-231) [%] | inhibition at 1 µM (Raji [2]) [%] | inhibition at 1 µM (NCI-H460 [3]) [%] | Ratio IC50 [4] | Ratio IC50 [5] | inhibition in vivo at 30 mg/kg (NCI-H460 [9]) [%] | Activity (Mus musculus) [%]
C/C(=N\NC(=O)c1cccc(S(=O)(=O)N2CCOCC2)c1)c1cc(Cl)ccc1O |  |  |  |  | 0.47 | 0.62 | 0.98 | 59.3 | 41.3 | 51.7 | 43.2 |  |  |  | 
COc1cc2c(c(OC)c1OC)-c1ccc(OC)c(=O)cc1[C@@H](NC(C)=O)CC2 [COLCHICINE] |  | 0.167 | 0.0219 | 35.6 |  |  |  |  |  |  |  | 60.41 | 1630.02 |  | 
